From ChEMBL document CHEMBL3352378, “Novel carbazole inhibits phospho-STAT3 through induction of protein-tyrosine phosphatase PTPN6” (J Med Chem, 2014)
Activity calls are given as the source filed them. The rule behind the calls is not given here.

What was measured:
[1] = target: Tyrosine-protein phosphatase non-receptor type 6 (Homo sapiens) (UniProt P29350); experiment: Induction of PTPN6 in human Hs578T cells assessed as inhibition of STAT3 phosphorylation at 3 uM after 16 hrs by Western blotting analysis in presence of pervanadate; format: cell-based; conditions: Hs-578T
Outline: (§1)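 HS578T and SUM149PT cells treated for 16 h without or with increasing pervanadate as a phosphatase inhibitor; JAK1/2 inhibitor CP690550 run in parallel. Lysates immunoblotted for phospho-STAT3 (Y705), with β-actin as loading control.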

[2] = target: Tyrosine-protein phosphatase non-receptor type 6 (Homo sapiens) (UniProt P29350); experiment: Induction of PTPN6 in human SUM149PT cells assessed as inhibition of STAT3 phosphorylation at 3 uM after 16 hrs by Western blotting analysis in presence of pervanadate; format: cell-based; outline: as §1

Chain of Tyrosine-protein phosphatase non-receptor type 6 (Homo sapiens) (P29350 whole entry): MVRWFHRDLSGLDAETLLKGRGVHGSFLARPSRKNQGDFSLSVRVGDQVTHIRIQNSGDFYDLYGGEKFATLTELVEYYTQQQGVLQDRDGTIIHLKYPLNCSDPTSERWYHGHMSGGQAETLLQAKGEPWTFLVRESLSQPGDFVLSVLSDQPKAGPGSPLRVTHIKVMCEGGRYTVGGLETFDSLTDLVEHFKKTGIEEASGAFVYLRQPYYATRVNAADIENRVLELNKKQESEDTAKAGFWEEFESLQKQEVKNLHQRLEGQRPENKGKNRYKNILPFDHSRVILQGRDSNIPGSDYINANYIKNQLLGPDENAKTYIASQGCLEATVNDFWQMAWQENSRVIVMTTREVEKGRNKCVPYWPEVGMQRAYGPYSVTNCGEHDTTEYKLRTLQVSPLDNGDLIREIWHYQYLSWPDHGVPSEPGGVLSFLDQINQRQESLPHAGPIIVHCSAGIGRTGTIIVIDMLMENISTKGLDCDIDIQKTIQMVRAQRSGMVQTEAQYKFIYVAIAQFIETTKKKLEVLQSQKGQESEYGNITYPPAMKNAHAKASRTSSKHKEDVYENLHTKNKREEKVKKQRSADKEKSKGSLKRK

C[C@@H]1CCN(C(=O)CC#N)C[C@@H]1N(C)c1ncnc2[nH]ccc12
inhibition [1]: Active
inhibition [2]: Active
